Active and inactive are the calls of the source. The calls are words filed in the database; no cut-off is given here.
Legend:
[1] = target: Glucocorticoid receptor (Homo sapiens) (UniProt P04150); experiment: Inhibition of Glucocorticoid receptor (unknown origin) at 10 uM relative to control
Method in brief: (§1)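 Part of a 98-target external biochemical selectivity panel that used radioligand/receptor binding-type assays. Compound tested once at 10 µM. Results are reported as % inhibition versus control; negative values mean stimulation of receptor activity.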

[2] = target: Serotonin 2 (5-HT2) receptor (Homo sapiens) (UniProt P41595+P28223+P28335); experiment: Inhibition of Serotonin 5-HT2 receptor (unknown origin) at 10 uM relative to control; assay type: protein assay; method in brief: as §1
[3] = target: 3-oxo-5-alpha-steroid 4-dehydrogenase 1 (Homo sapiens) (UniProt P18405); experiment: Inhibition of Steroid 5alpha-reductase 1 (unknown origin) at 10 uM relative to control
Method in brief: (§2)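 Binding and enzyme panel run by an outside contractor against receptors, ion channels and enzymes. Each assay used a single 10 μM test concentration, and results are expressed as percent inhibition. A negative value means stimulation of receptor activity or activation of enzyme activity.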

Mus musculus [4] = experiment: Pro-cognitive activity in C57BL/6N mouse assessed as increase in Egr-2 gene expression in hippocampus at 3 to 30 mg/kg, po […]; assay type: functional, organism-based; details: dose 3-30 mg/kg
[5] = target: T1, GABA-A receptor; anion channel (Homo sapiens) (UniProt P14867+P47870+P18507+P28472+P48169+Q99928+Q9UN88+P34903+O00591+O14764+Q8N1C3+P18505+P78334+P47869+P31644+Q16445); experiment: Inhibition of GABA receptor (unknown origin) at 10 uM relative to control; assay type: protein-complex assay; method in brief: as §1
Homo sapiens [6] = species on record: Homo sapiens; experiment: Inhibition of strychnine-Glycine receptor (unknown origin) at 10 uM relative to control; method in brief: as §2
[7] = target: Thromboxane A2 receptor (Homo sapiens) (UniProt P21731); experiment: Inhibition of Thromboxane A2 receptor (unknown origin) at 10 uM relative to control; method in brief: as §2
[8] = target: B2 bradykinin receptor (Homo sapiens) (UniProt P30411); experiment: Inhibition of Bradykinin B2 receptor (unknown origin) at 10 uM relative to control
Method in brief: (§3)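 Single-point screen at 10 μM across receptor, ion channel and enzyme binding or activity assays. Expressed as percent inhibition versus control; negative values denote stimulation.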

Homo sapiens [9] = species on record: Homo sapiens; experiment: Inhibition of Imidazoline I2 receptor (unknown origin) at 10 uM relative to control; method in brief: as §1
Homo sapiens [10] = species on record: Homo sapiens; experiment: Inhibition of EGF receptor (unknown origin) at 10 uM relative to control
Method in brief: (§4)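 Enzyme activity assays from the same 98-target biochemical panel. Single test concentration of 10 µM. Read-out is % inhibition of enzyme activity relative to control; negative percentages indicate activation of the enzyme.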

[11] = target: 5-hydroxytryptamine receptor 4 (Homo sapiens) (UniProt Q13639); experiment: Inhibition of Serotonin 5-HT4 receptor (unknown origin) at 10 uM relative to control; method in brief: as §1
Homo sapiens [12] = species on record: Homo sapiens; experiment: Inhibition of Sigma receptor (unknown origin) at 10 uM relative to control; method in brief: as §1
[13] = target: G protein-coupled receptor 52 (Rattus norvegicus, UniProt A0A8I5ZQK1); experiment: Agonist activity at rat GPR52 expressed in CHO cells assessed as increase in intracellular cAMP level incubated for 30 mins by Alphascreen assay; assay type: cell-based
Method in brief: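 CHO cells stably expressing human, mouse or rat GPR52, plus naïve CHO cells, at 10,000 cells/well. Stimulated in cAMP assay buffer for 30 min at 37 °C. Intracellular cAMP read by AlphaScreen.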

[14] = target: G protein-coupled receptor 52 (Rattus norvegicus) (UniProt A0A8I5ZQK1); experiment: Agonist activity at GPR52 in rat Striatal neuron assessed as increase in Egr-2 mRNA expression by RT-PCR analysis; assay type: cell-based; details: filed as agonist
Method in brief: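 Rat primary striatal neurons (E18–19), used at DIV 13–16. Treated in HBSS with 5 mM HEPES pH 7.5 and 0.5% fatty-acid-free BSA for 15 or 60 min at 37 °C. Cells were homogenized in RLT buffer and IEG mRNA was quantified by qPCR using absolute or ΔΔCt relative quantification.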

[15] = target: 5-hydroxytryptamine receptor 2B (Homo sapiens) (UniProt P41595); experiment: Inhibition of Serotonin 5-HT2B receptor (unknown origin) at 10 uM relative to control; method in brief: as §1
[16] = target: MAO-B (amine oxidase [flavin-containing] B) (Homo sapiens, UniProt P27338); experiment: Inhibition of MAO-B (unknown origin) at 10 uM relative to control; method in brief: as §4
[17] = target: cAMP and cAMP-inhibited cGMP 3',5'-cyclic phosphodiesterase 10A (Homo sapiens) (UniProt Q9Y233); experiment: Inhibition of PDE10A1 (unknown origin) at 10 uM relative to control; method in brief: as §4
[18] = target: Interstitial collagenase (Homo sapiens) (UniProt P03956); experiment: Inhibition of MMP1 (unknown origin) at 10 uM relative to control; method in brief: as §4
[19] = target: Gastrin/cholecystokinin type B receptor (Homo sapiens) (UniProt P32239); experiment: Inhibition of CCK2 receptor (unknown origin) at 10 uM relative to control; method in brief: as §3
[20] = target: Insulin receptor (Homo sapiens) (UniProt P06213); experiment: Inhibition of Insulin receptor (unknown origin) at 10 uM relative to control; method in brief: as §1
[21] = target: Muscarinic acetylcholine receptor M3 (Homo sapiens) (UniProt P20309); experiment: Inhibition of Muscarinic M3 receptor (unknown origin) at 10 uM relative to control; method in brief: as §1
Mus musculus [22] = experiment: Antipsychotic activity in GPR52 knockout ICR mouse assessed as inhibition of MK-801-induced hyperactivity at 30 mg/kg, po pretreated with compound for 1 hr followed by MK-801 addition and measured after 90 mins; assay type: functional, organism-based; details: time 150.0 min
[23] = target: Beta-3 adrenergic receptor (Homo sapiens) (UniProt P13945); experiment: Inhibition of Adrenergic beta3 (unknown origin) at 10 uM relative to control; method in brief: as §3
[24] = target: Alpha-2B adrenergic receptor (Homo sapiens) (UniProt P18089); experiment: Inhibition of Adrenergic alpha2B receptor (unknown origin) at 10 uM relative to control; method in brief: as §3
[25] = target: Matrilysin (Homo sapiens) (UniProt P09237); experiment: Inhibition of MMP7 (unknown origin) at 10 uM relative to control; method in brief: as §4
[26] = target: Vasopressin V2 receptor (Homo sapiens) (UniProt P30518); experiment: Inhibition of Vasopressin V2 receptor (unknown origin) at 10 uM relative to control; method in brief: as §2
Mus musculus [27] = experiment: Antipsychotic activity in C57BL/6N mouse assessed as increase in c-fos mRNA expression at 3 to 100 mg/kg, po measured for 1 hr by qPCR analysis; assay type: functional, organism-based; details: dose 3-100 mg/kg
Method in brief: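 Mice dosed orally at 3–100 mg/kg or vehicle. Tissues taken 1 h post-dose, NAc shell and striatum dissected, frozen on dry ice. IEG mRNA quantified by qPCR (absolute or ΔΔCt); n = 5–6; mean ± SEM.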

[28] = target: T1, GABA-A receptor; anion channel (Homo sapiens); experiment: Inhibition of GABAA receptor (unknown origin) at 10 uM in presence of flunitrazepam relative to control; assay type: protein-complex assay; method in brief: as §1
[29] = target: D(3) dopamine receptor (Homo sapiens) (UniProt P35462); experiment: Inhibition of Dopamine D3 receptor (unknown origin) at 10 uM relative to control; method in brief: as §1
[30] = target: Nitric oxide synthase 1 (Homo sapiens) (UniProt P29475); experiment: Inhibition of nNOS (unknown origin) at 10 uM relative to control; method in brief: as §2

Sequence of Alpha-2B adrenergic receptor (Homo sapiens) (P18089 whole entry): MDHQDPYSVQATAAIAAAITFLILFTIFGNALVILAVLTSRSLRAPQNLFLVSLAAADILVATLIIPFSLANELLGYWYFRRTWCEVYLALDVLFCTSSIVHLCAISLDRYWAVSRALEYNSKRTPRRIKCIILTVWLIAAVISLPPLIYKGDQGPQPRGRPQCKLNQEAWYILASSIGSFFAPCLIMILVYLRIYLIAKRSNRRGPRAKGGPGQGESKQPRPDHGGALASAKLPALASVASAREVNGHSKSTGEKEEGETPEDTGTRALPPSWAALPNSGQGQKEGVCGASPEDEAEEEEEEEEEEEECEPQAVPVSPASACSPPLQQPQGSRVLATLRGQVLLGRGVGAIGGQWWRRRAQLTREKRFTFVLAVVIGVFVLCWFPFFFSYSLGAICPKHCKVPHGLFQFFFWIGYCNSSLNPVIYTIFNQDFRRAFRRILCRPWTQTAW
Sequence of Beta-3 adrenergic receptor (Homo sapiens) (P13945 whole entry, looked up): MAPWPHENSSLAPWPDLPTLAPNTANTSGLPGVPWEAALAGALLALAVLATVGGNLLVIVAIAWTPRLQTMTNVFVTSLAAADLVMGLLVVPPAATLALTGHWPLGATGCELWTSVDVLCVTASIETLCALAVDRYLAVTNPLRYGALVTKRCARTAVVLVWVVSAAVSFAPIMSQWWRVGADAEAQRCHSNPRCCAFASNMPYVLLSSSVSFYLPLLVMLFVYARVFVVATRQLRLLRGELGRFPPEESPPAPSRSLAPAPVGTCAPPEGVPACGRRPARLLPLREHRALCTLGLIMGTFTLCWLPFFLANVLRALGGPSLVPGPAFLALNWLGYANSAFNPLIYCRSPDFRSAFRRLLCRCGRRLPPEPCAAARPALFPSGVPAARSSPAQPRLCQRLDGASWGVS
Sequence of Glucocorticoid receptor (Homo sapiens) (P04150 whole entry): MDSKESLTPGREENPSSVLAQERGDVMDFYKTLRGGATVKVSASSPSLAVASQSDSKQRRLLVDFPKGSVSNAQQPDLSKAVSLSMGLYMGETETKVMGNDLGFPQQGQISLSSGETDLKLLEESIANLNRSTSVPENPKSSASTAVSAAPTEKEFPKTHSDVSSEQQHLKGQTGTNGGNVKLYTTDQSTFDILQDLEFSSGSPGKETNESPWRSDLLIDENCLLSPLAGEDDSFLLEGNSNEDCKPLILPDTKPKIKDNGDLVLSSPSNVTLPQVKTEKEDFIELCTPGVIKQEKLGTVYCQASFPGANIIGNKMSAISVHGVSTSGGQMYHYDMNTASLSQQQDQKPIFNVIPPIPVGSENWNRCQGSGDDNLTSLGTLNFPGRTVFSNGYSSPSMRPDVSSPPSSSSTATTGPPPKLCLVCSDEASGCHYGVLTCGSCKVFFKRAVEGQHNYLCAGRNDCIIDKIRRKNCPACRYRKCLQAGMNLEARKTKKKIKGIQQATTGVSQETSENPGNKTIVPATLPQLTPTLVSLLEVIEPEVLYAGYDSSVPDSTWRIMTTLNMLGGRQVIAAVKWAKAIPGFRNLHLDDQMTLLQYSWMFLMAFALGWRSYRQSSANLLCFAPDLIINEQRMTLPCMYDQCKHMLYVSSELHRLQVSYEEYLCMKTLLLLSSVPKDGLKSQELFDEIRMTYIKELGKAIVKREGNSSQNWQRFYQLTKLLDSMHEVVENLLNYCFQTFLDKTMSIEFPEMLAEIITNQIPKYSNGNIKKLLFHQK
Sequence of 5-hydroxytryptamine receptor 2B (Homo sapiens) (P41595 whole entry): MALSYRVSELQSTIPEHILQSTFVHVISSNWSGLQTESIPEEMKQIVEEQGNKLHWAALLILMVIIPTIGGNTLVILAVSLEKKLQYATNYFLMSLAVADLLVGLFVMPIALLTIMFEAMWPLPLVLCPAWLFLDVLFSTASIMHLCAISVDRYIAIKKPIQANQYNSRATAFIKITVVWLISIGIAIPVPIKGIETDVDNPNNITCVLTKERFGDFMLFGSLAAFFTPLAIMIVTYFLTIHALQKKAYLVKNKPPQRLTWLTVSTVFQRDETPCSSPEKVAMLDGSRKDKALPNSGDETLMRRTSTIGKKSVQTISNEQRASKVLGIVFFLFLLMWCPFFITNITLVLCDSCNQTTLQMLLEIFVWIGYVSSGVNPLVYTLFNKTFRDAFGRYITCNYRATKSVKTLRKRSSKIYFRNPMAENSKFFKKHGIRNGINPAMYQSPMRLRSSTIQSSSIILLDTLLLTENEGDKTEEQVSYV
Sequence of Interstitial collagenase (Homo sapiens) (P03956 whole entry): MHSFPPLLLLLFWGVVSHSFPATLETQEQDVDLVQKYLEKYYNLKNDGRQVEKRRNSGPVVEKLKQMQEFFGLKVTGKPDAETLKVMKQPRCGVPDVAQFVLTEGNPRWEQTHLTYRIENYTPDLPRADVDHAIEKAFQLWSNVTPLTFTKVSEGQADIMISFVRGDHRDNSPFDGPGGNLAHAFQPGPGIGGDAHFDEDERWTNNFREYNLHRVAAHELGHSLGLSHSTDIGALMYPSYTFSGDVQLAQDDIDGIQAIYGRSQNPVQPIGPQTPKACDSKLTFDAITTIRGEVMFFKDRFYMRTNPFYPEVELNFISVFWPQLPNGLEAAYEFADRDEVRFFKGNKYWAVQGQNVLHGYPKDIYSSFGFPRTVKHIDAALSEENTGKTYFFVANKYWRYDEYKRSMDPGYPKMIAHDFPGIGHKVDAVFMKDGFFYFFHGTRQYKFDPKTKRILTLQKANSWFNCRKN
Sequence of Insulin receptor (Homo sapiens) (P06213 28-758 limits assumed): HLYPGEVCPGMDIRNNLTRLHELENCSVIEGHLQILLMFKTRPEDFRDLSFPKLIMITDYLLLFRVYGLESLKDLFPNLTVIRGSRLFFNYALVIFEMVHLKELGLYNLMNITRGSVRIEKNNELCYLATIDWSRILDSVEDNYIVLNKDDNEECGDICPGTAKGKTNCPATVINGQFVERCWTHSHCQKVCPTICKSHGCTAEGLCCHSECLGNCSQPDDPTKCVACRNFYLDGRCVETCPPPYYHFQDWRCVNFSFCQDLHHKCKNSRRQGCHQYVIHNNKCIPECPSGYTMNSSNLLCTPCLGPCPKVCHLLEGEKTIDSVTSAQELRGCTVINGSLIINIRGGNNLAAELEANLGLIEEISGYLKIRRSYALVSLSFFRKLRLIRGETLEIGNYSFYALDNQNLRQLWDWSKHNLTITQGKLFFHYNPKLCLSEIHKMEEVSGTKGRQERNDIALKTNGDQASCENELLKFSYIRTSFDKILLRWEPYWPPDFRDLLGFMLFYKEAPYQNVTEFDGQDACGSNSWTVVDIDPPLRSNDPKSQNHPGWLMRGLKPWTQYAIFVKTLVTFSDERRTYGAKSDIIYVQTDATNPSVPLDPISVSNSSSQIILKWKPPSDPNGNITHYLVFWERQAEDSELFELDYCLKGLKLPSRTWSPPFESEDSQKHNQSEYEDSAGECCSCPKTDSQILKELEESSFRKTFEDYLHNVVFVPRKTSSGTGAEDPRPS
Sequence of Insulin receptor (Homo sapiens) (P06213 763-1382 limits assumed): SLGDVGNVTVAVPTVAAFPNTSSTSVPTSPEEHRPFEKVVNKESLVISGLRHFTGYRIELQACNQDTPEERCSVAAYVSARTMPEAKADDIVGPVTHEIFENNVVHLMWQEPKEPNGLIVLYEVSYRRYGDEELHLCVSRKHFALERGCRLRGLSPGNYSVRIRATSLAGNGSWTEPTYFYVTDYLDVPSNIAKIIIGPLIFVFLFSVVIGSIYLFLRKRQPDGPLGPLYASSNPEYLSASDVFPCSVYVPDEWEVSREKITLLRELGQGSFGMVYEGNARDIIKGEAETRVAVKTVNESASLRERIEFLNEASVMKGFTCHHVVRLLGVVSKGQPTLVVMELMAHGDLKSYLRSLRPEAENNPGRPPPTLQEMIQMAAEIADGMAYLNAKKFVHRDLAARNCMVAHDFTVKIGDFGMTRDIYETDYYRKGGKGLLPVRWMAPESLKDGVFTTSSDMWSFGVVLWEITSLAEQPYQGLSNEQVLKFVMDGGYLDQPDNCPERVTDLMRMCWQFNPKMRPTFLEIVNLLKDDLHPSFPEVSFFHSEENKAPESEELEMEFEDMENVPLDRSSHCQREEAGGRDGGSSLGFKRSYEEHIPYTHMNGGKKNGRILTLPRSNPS
Sequence of Gastrin/cholecystokinin type B receptor (Homo sapiens) (P32239 whole entry): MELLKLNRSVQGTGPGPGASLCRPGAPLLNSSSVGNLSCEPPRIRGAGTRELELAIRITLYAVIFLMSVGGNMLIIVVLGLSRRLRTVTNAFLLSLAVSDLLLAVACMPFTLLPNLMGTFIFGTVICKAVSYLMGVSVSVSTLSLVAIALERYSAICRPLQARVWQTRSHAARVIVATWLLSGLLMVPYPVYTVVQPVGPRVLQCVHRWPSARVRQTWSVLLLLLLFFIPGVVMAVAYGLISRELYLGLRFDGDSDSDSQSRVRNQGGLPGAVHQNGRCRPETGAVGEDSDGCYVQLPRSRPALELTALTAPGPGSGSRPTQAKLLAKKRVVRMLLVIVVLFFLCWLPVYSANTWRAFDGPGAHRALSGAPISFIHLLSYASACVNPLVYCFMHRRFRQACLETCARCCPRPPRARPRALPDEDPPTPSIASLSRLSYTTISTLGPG
Sequence of Thromboxane A2 receptor (Homo sapiens) (P21731 whole entry): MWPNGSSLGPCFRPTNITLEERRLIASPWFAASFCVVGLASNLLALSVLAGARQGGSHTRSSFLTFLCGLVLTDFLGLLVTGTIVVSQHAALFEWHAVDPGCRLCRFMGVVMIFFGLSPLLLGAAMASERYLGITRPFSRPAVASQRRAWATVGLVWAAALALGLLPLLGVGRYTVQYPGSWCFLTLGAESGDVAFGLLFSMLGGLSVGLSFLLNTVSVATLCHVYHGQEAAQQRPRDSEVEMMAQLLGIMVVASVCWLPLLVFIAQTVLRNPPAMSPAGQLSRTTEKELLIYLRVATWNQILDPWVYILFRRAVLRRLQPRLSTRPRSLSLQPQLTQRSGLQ
Sequence of 3-oxo-5-alpha-steroid 4-dehydrogenase 1 (Homo sapiens) (P18405 whole entry): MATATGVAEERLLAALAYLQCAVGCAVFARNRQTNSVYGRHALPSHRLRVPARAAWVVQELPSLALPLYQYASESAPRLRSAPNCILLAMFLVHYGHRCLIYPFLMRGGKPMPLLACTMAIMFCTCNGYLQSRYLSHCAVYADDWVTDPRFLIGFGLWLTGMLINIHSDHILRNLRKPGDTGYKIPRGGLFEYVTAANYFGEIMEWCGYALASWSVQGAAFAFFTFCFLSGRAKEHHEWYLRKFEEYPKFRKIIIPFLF

SMILES: Cc1cc(-n2nc(Cc3cc(F)cc(C(F)(F)F)c3)nc2C)ccc1C(N)=O [TP-024]
- inhibition [1]: 12%
- inhibition [2]: 14%
- inhibition [3]: 0%
- Activity (Mus musculus [4]): Active
- inhibition [5]: 2%
- inhibition (Homo sapiens [6]): -4%
- inhibition [7]: -6%
- inhibition [8]: 16%
- inhibition (Homo sapiens [9]): 6%
- inhibition (Homo sapiens [10]): -1%
- inhibition [11]: 4%
- inhibition (Homo sapiens [12]): 28%
- EC50 [13]: 135 nM
- Activity [14]: Active
- inhibition [15]: 6%
- inhibition at 10 µM [16]: 26%
- inhibition [17]: 0%
- inhibition [18]: -3%
- inhibition [19]: 0%
- inhibition [20]: -9%
- inhibition [21]: -6%
- Activity (Mus musculus [22]): inactive
- inhibition [23]: 0%
- inhibition [24]: 5%
- inhibition [25]: 0%
- inhibition [26]: -1%
- Activity (Mus musculus [27]): Active
- inhibition [28]: 6%
- inhibition [29]: 8%
- inhibition [30]: 11%

— ChEMBL document CHEMBL5678817, “FTBMT, a Novel and Selective GPR52 Agonist, Demonstrates Antipsychotic-Like and Procognitive Effects in Rodents, Revealing a Potential Therapeutic Agent for Schizophrenia” (J Pharmacol Exp Ther, 2017)
